Screening results deposited in PubChem by Broad Institute.
DENV2 CPE rescue: inhibitors of DENV2 cytopathic effect; DENV2-infected cells, cytopathic effect rescue, plate reader; CPE inhibition, % at 9.99 µM; 350,000 compounds, 1.7% hits; in the data active = CPE inhibition above about 20%, passing the limit was not always enough; tested in BHK-21 cells;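 note: 0% = median of neutral control wells and 100% = median of positive control wells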
ERAP1 HTS inh: ERAP1 (human) enzyme inhibition; Q9NZ08; recombinant ERAP1, Leu-AMC fluorescence, 60 min; inhibition, % at 10.7 µM; 340,000 compounds, 0.15% hits; AID 652197;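 active = mean replicate inhibition of at least 30%, or all replicates individually reaching that 30% level; inactive = mean below 30% and not every replicate reaching it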;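 note: 0% = neutral control wells and 100% = L-leucinethiol positive control wells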
E-selectin induc: induces E-selectin expression in human endothelial cells; 260,000 compounds, 0.37% hits; activation, % at 7.58 µM; HUVEC E-selectin immunofluorescence imaging; normalized: neutral wells 0, TNF-alpha wells 100; P16581;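 active = mean E-selectin-positive cell signal at least 10% of the positive control, reached in at least 60% of replicates, without over 20% cell loss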
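Read-out: % PE-positive cells | Test system: HUVEC | Doses: One compound dose added by pin transfer | Buffer or medium: EGM-2 over gelatin coat | Signal: Immunofluorescence imaging | Benchmarks: TNF-alpha, DMSO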
FGF22 binding: binders of recombinant human FGF22 by thermal shift; SYPRO orange fluorescence; percent of sucrose octasulfate shift, DMSO zero; 340,000 compounds, 1.5% hits; activity (Tm shift, normalised), % at 9.99 µM;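 active = mean Tm shift, scaled 0 neutral to 100 positive control, at about 1.3% or above, every replicate too, limit read from the data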
Target sequence (Q9HCT0 whole entry, looked up): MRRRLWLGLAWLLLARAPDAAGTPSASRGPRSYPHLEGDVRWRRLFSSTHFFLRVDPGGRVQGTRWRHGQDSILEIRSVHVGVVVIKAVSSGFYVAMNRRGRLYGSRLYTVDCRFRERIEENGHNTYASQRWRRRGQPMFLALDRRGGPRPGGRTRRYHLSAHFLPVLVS
F508del corr: correctors of CFTR F508del function in bronchial epithelial cells; CFBE cells, YFP halide quenching; stimulated with forskolin plus potentiator P3; % fluorescence drop versus neutral controls; activity (quench increase), % at 7.58 µM; AID 720511; 350,000 compounds, 0.36% hits;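 active = mean added fluorescence quench of at least 8% versus neutral control, with both replicates also reaching 8%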;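 note: cells transiently co-express mutant CFTR-F508del with the halide-sensitive YFP; corrector assay measuring rescue of mutant channel to the surface after 24 h compound exposure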
The depositor's hits bear a star. Sampled rows, rich in hits. Any-hit rate of the full collection: about 3.7%.

`CN1CCCC1CCNc1ccc2c(=O)c3ccccc3oc2c1` (configuration not stated) gave ERAP1 HTS inh 180*, E-selectin induc 0, FGF22 binding 0 and F508del corr 4.
Screening N#Cc1c(-c2ccc(F)cc2)c(-c2ccc(F)cc2)nn(CCO)c1=O returned DENV2 CPE rescue -8, ERAP1 HTS inh 3, E-selectin induc 8, FGF22 binding 0 and F508del corr 18*.
Screening C[C@@H]1CN([C@H](C)CO)C(=O)c2cc(NS(=O)(=O)c3ccc(F)cc3)ccc2O[C@H]1CN(C)S(=O)(=O)c1cn(C)cn1 returned DENV2 CPE rescue 12, ERAP1 HTS inh 1, E-selectin induc 0, FGF22 binding 1 and F508del corr -2.
CN1c2ccc(-c3cccc(F)c3)cc2[C@H]2[C@H](CCN2C(=O)Cc2cccnc2)[C@H]1CO was read as DENV2 CPE rescue 113*, E-selectin induc 0 and F508del corr -2.
`CN(C)c1ccc(CNS(=O)(=O)c2ccc3c(c2)C(C)(C)C(=O)N3C)cc1` gave DENV2 CPE rescue 49*, ERAP1 HTS inh -3, E-selectin induc 0, FGF22 binding 0 and F508del corr -4.
`CC(=O)OCC(=O)C1(O)CCC2C3CCC4=CC(=O)C=CC4(C)C3C(O)CC21C` (configuration not stated) gave DENV2 CPE rescue 15, ERAP1 HTS inh 2, FGF22 binding 0 and F508del corr 3.
Screening O=C(CS(=O)c1ccccc1[N+](=O)[O-])Oc1ccc(Br)cc1 (configuration not stated) returned DENV2 CPE rescue -1, ERAP1 HTS inh 6, FGF22 binding 0 and F508del corr 0.
`CC(C)[C@H](NC(=O)C1CC1)C(=O)N1CCC[C@H]1C(=O)NCCc1ccccc1Cl` gave DENV2 CPE rescue 29*, ERAP1 HTS inh -1, E-selectin induc 0, FGF22 binding 0 and F508del corr 0.
For Cc1cc(C)nc(NC(=S)Nc2ccc(Br)cc2Cl)c1 the results were DENV2 CPE rescue 1, ERAP1 HTS inh 4, FGF22 binding 43* and F508del corr 1.
Screening O=C(Cn1c(=O)oc2cc(S(=O)(=O)N3CCCCC3)ccc21)N1CCCCC1 returned DENV2 CPE rescue 7, ERAP1 HTS inh -1, FGF22 binding 0 and F508del corr -4.
For CN(Cc1cn(C)nc1-c1ccccc1F)Cc1nccn1C the results were DENV2 CPE rescue 4, ERAP1 HTS inh 1, FGF22 binding 0 and F508del corr -1.
`COc1cccc(-c2ccc3c(c2)[C@H]2[C@H](CCN2S(=O)(=O)c2cn(C)cn2)[C@H](CO)N3)c1` gave DENV2 CPE rescue -4, ERAP1 HTS inh -2, E-selectin induc 0, FGF22 binding 0 and F508del corr -3.
For N#CC(c1ccccc1)N(CCCCl)C(=O)c1ccccc1 (configuration not stated) the results were DENV2 CPE rescue 7, ERAP1 HTS inh 2, FGF22 binding 43* and F508del corr -2.
Screening CC(C)NC(=O)N(C)C[C@@H]1Oc2ccc(NC(=O)CCCN(C)C)cc2C(=O)N([C@@H](C)CO)C[C@H]1C returned DENV2 CPE rescue 8, ERAP1 HTS inh -4, E-selectin induc 242*, FGF22 binding 0 and F508del corr -3.
For CC=Cc1ccc2n(c1=O)C[C@H]1[C@H](CO)[C@@H](C(=O)NCCC)N(Cc3cocn3)[C@@H]21 (mixture of isomers) the results were DENV2 CPE rescue 78*, ERAP1 HTS inh 4, E-selectin induc 0 and FGF22 binding 1.
Screening CCn1c(C(C)NC(C)=O)nc2ccccc21 (configuration not stated) returned DENV2 CPE rescue -5, ERAP1 HTS inh 4, E-selectin induc 0, FGF22 binding 0 and F508del corr -6.
COc1ccc(C#Cc2ccc3c(c2)O[C@@H](CN(C)C(=O)c2ccccn2)[C@@H](C)CN([C@@H](C)CO)S3(=O)=O)cc1 was read as DENV2 CPE rescue inconclusive, ERAP1 HTS inh 0, E-selectin induc 1, FGF22 binding 0 and F508del corr 1.
CCCCc1c(-c2ccccc2OC)ncn1CCc1ccccc1Cl was read as DENV2 CPE rescue 32*, ERAP1 HTS inh 14, E-selectin induc 0, FGF22 binding 0 and F508del corr 7.
`OCCC1CN(Cc2nc3c(s2)CCCC3)CCN1Cc1ccccc1` (configuration not stated) gave DENV2 CPE rescue -10, ERAP1 HTS inh 1, E-selectin induc 0, FGF22 binding 0 and F508del corr 2.
`O=[N+]([O-])c1ccc2nc(-c3ccncc3)[nH]c2c1` gave DENV2 CPE rescue 9, ERAP1 HTS inh 3, E-selectin induc 0, FGF22 binding 0 and F508del corr 1.
Screening COc1ccc(NC(=O)N(C)C[C@@H]2Oc3c(NC(=O)Nc4c(C)noc4C)cccc3C(=O)N([C@H](C)CO)C[C@@H]2C)cc1 returned DENV2 CPE rescue 20, ERAP1 HTS inh 3, E-selectin induc 0, FGF22 binding 0 and F508del corr 0.
`O=C(CCc1nc2ccccc2c(=O)[nH]1)N1CCN(c2ccccc2Cl)CC1` gave DENV2 CPE rescue 1, ERAP1 HTS inh 2, E-selectin induc 0, FGF22 binding 0 and F508del corr 1.
`CCN1C(=O)C(CC(=O)Nc2ccc(OC)cc2)N(Cc2cccs2)C1=S` (configuration not stated) gave DENV2 CPE rescue 2, ERAP1 HTS inh 1, FGF22 binding 1 and F508del corr 0.
For Cc1cc(C(C)(C)C)cc(C)c1S(=O)(=O)N1CC(=O)Nc2ccccc21 the results were DENV2 CPE rescue -6, ERAP1 HTS inh -3, E-selectin induc 1, FGF22 binding 1.5* and F508del corr 1.
`C[C@@H]1CN([C@@H](C)CO)C(=O)c2cc(NS(=O)(=O)c3ccc(Cl)cc3)ccc2O[C@@H](C)CCCCO[C@H]1CN(C)Cc1ccc(C(=O)O)cc1` gave DENV2 CPE rescue -5, ERAP1 HTS inh -11, E-selectin induc 1, FGF22 binding 0 and F508del corr -3.
CCCc1cn(CC[C@H]2CC[C@H](NC(=O)C3CC3)[C@@H](CO)O2)nn1 was read as DENV2 CPE rescue 18, ERAP1 HTS inh 0, E-selectin induc 0, FGF22 binding -1 and F508del corr 1.
C[C@H]1CN([C@@H](C)CO)C(=O)c2cc(NS(=O)(=O)c3ccc(F)cc3)ccc2O[C@@H]1CN(C)S(=O)(=O)c1ccc(F)cc1 was read as DENV2 CPE rescue 54*, ERAP1 HTS inh 0, E-selectin induc 1, FGF22 binding 0 and F508del corr 0.
